Reference: ChEMBL document CHEMBL3272345, “Specificity in enzyme inhibition. 3. Synthesis of 5-substituted 2,2-dimethyl-4-imidazolidinones as inhibitors of tyrosine decarboxylase and histidine decarboxylase” (1976)
Active and inactive are the calls of the source. The rule behind the calls is not given here.

Assays:
[1] = biological target: T1, Decarboxylase (Enterococcus faecalis) (UniProt Q8KXD2); experiment: Inhibition of Streptococcus faecalis tyrosine decarboxylase assessed as 14CO2 production using 5 mM L-phenylalanine-1-14C as substrate at 5 mM after 30 mins by scintillation counting analysis
T1 sequence (whole entry): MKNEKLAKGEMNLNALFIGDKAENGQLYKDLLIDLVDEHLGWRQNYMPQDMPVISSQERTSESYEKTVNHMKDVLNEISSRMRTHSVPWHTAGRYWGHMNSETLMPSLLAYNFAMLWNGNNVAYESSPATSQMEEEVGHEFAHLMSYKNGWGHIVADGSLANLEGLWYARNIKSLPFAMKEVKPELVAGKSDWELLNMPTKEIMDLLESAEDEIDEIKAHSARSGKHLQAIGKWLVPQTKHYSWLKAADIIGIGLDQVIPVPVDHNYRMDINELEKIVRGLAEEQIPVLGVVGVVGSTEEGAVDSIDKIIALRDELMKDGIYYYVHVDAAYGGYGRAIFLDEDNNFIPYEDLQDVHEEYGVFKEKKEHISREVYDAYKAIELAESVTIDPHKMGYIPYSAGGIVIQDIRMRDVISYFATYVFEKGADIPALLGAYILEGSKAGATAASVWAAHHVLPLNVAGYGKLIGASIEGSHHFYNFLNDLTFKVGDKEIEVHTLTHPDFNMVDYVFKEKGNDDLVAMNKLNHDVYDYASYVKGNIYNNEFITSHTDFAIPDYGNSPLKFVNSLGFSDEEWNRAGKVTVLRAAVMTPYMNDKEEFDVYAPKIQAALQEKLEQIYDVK
How it was run: (§1)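 Crude S. faecalis tyrosine decarboxylase acetone powder (0.5 mg) used as the phenylalanine decarboxylase. Buffer was citrate–phosphate/0.2 M NaPO₄ pH 5.5 with 0.5 mM pyridoxal 5-phosphate, and the substrate was L-phenylalanine-1-¹⁴C (10⁻² μCi/μmol). Inhibitor at 5 mM. Incubated at 37° with shaking, stopped by TCA. ¹⁴CO₂ absorbed 30 min into hyamine and counted by scintillation. Percent inhibition versus controls, average of triplicates.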

[2] = biological target: T1, Decarboxylase (Enterococcus faecalis); experiment: Inhibition of Streptococcus faecalis tyrosine decarboxylase assessed as 14CO2 production using 10 mM L-phenylalanine-1-14C as substrate at 5 mM after 20 mins by scintillation counting analysis; how it was run: as §1
[3] = biological target: T1, Decarboxylase (Enterococcus faecalis); experiment: Inhibition of Streptococcus faecalis tyrosine decarboxylase assessed as 14CO2 production using 0.8 mM L-tyrosine-1-14C as substrate at 5 mM after 20 mins by scintillation counting analysis
How it was run: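 Crude acetone-powder enzyme from S. faecalis, 8 × 10⁻³ mg per 0.5 ml, in 0.075 M citrate–0.15 M phosphate pH 5.5 with 0.5 mM pyridoxal 5-phosphate. Substrate L-tyrosine-1-¹⁴C (2.85 × 10⁻¹ μCi/μmol). Inhibitor tested at 5 mM, 37° for 20 min, stopped with TCA. ¹⁴CO₂ trapped in hyamine hydroxide for 20 min and counted by scintillation. Percent inhibition versus no-inhibitor controls, mean of triplicate runs.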

Ileum = experiment: Inhibition of histamine-induced response in guinea pig ileum at 1 mM; assay type: functional; conditions: Cavia porcellus
[4] = biological target: T2, Histidine decarboxylase (Rattus norvegicus) (UniProt P16453); experiment: Inhibition of fetal rat histidine decarboxylase at 1 mM
T2 sequence (whole entry): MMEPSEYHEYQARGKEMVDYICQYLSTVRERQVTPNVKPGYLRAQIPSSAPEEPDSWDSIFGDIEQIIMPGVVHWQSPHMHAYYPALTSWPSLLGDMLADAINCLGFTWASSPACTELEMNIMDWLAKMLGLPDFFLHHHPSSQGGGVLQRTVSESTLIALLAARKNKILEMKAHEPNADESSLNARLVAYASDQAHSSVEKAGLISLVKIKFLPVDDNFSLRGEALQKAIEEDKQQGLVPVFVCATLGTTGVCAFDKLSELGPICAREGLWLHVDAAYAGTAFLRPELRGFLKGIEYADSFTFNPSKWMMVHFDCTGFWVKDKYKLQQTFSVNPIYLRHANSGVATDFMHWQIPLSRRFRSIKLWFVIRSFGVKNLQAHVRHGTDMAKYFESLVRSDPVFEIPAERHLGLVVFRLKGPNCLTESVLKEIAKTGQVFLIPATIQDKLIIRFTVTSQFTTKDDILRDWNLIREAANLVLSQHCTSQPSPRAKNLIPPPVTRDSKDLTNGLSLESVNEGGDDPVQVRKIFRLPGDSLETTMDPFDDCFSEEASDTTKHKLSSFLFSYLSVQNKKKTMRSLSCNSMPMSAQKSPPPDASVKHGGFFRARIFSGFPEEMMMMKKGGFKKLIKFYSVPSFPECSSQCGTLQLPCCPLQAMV

SMILES	inhibition [1]	inhibition [2]	inhibition [3]	inhibition [4]	inhibition at 1000 µM (Ileum)
CC1(C)NC(=O)[C@H](Cc2ccc(O)cc2)N1	39%	31%	38%		
CC1(C)NC(=O)[C@H](Cc2cnc[nH]2)N1	27%	24%		inactive	57%
CC1(C)NC(=O)[C@H](Cc2c[nH]c3ccccc23)N1	42%	33%			

More lines, main results first:

inhibition [1]	inhibition [2]	inhibition [3]	inhibition [4]	SMILES	inhibition at 1000 µM (Ileum)
17%	13%	10%		CC1(C)NC(=O)C(Cc2ccccc2)N1 (racemic)	
9%	7%			CC1(C)NC(=O)C(c2ccccc2)N1 (racemic)	
